“And” between values parts separate entries of the source, which are not always exact repeats. Identical values can stand only once. Like-named read-outs stand apart in the source and are kept apart here.
Experiments:
[1] = DPPH radical scavenging, 96-well colorimetric assay; assay type: biochemical; conditions: read-out: DPPH radical scavenging IC50 value; 30 minutes incubations; mean ± SD, n = 3
[2] = test system: normal periodontal ligament fibroblasts (PDL); assay: Cytotoxicity in normal periodontal ligament fibroblasts; assay type: cell-based
Outline: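 Normal periodontal ligament fibroblasts exposed to test compound for 72 h. […] Selectivity index is the compound's IC50 on PDL divided by its IC50 on a given cancer cell line.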

[3] = test system: skin melanoma A375.s2 cell line; assay: Antiproliferation, sulforhodamine B colorimetric bioassay, A375.s2; assay type: cell-based; conditions: read-out: Cytotoxicity (as of %Control) IC50, A375.s2; 72 h incubations, SRB; mean ± SD, n = 3-4
[4] = test system: breast carcinoma MCF7 cell line; assay: Antiproliferation, sulforhodamine B colorimetric bioassay, MCF7; assay type: cell-based; conditions: read-out: Cytotoxicity (as of %Control) IC50, MCF7, 72 h incubations, SRB, mean ± SD, n = 3-4
[5] = test system: breast carcinoma T47D cell line; assay: Antiproliferation, sulforhodamine B colorimetric bioassay, T47D; assay type: cell-based; conditions: read-out: Cytotoxicity (as of %Control) IC50, T47D, 72 h incubations, SRB, mean ± SD, n = 3-4
[6] = test system: Nitric oxide synthase / NO in LPS prompted RAW264.7 macrophages; assay type: cell-based; conditions: mean ± SD, n = 3

O=C1O[C@H]([C@@H](O)CO)C(O)=C1O [Ascorbic acid, ascorbic acid]
IC50 [1]: 3.37 µM

N.N.[Cl][Pt][Cl] [Cisplatin, cisplatin]
IC50 PDL Fibro ([2]; 72h incubations, mean ± SD, n = 3): (0.21 ± 0.04) µg/mL
IC50 ([2]; read-out: IC50 PDL Fibro, 72h incubations, mean ± SD, n = 3): 0.71 ± 0.13 µM
IC50 [3]: 0.7 ± 0.1 µM
IC50 [4]: 92.6 ± 12.5 µM
IC50 ([4]; listed as cisplatin): 92.6 µM
IC50 [5]: 45.1 ± 7.84 µM
IC50 ([5]; listed as cisplatin): 45.2 µM and 45 µM

COc1ccc2c(c1)c(CC(=O)O)c(C)n2C(=O)c1ccc(Cl)cc1 [Indomethacin, indomethacin]
IC50 ([6]; Mus musculus, RAW264.7, 24 h, read-out: NOS- IC50 value (NO scavenging/antiinflammation), LPS prompted RAW264.7, 24h incubations, Griess assay): 55.1 µM and 26.9 µg/mL
IC50 ([6]; read-out: NOS- IC50 value (NO scavenging/antiinflammation), LPS prompted RAW264.7, 24h incubations, Griess assay): 55.1 ± 2.25 µM

Reference: article PMC9727339 (Asian Pacific Journal of Cancer Prevention : APJCP, 2022)
